Test results published in ChEMBL document CHEMBL3227926, “2-Mercaptoacetamidines as gastric antisecretory agents” (J Med Chem, 1979).

Assays:
[1] = tested on: Canis familiaris; assay: Inhibition of gastrin tetrapeptide-induced gastric secretion in beagle dog at 8 mg/kg administered directly into stomach via gastric cannula measured after 2 hrs of stimulation; format: functional; conditions: Canis lupus familiaris
Method in brief: (§1)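 Conscious female beagles (5-9 kg) with chronic gastric fistula. Dose in 50 mL 1% methylcellulose was put into the stomach via the cannula 1 h before gastrin tetrapeptide 64 µg/kg sc (from 640 µg/mL in 30% Me2SO); controls got vehicle. Juice was collected for 2 h. Volume was measured, titratable acid obtained by titration to pH 7 with 0.01 N NaOH, and total acid taken as volume × concentration.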

[2] = tested on: Canis familiaris; assay: Toxicity in beagle dog assessed as emesis administered directly into stomach via gastric cannula; format: organism-based, Canis lupus familiaris; conditions: in vivo, other
[3] = tested on: Canis familiaris; assay: Toxicity in beagle dog assessed as tachycardia administered directly into stomach via gastric cannula; format: organism-based, Canis lupus familiaris; conditions: in vivo, other
[4] = tested on: Canis familiaris; assay: Toxicity in beagle dog assessed as gastric bleeding administered directly into stomach via gastric cannula; format: organism-based, Canis lupus familiaris; conditions: in vivo, other
[5] = tested on: Canis familiaris; assay: Inhibition of gastrin tetrapeptide-induced gastric secretion in beagle dog at 16 mg/kg administered directly into stomach via gastric cannula measured after 2 hrs of stimulation; format: functional; conditions: Canis lupus familiaris; method in brief: as §1

Question: Which inhibition in vivo at 8 mg/kg [1] does the source give for `Cl.N=C(CS)NCc1ccccn1` here?
Answer: 82%

Question: What about the Activity [2] of the same compound?
Answer: Toxic

Question: And the Activity [3]?
Answer: Toxic

Question: What about the Activity [4] of the same compound?
Answer: Toxic

Question: What does the source list for `Cl.N=C(CS)NC1c2ccccc2-c2ccccc21`?
Answer: inhibition in vivo at 16 mg/kg [5]: 0%; Activity [2]: Toxic; Activity [3]: Toxic; Activity [4]: Toxic

Question: For `CC(C)(C)CNC(=N)CCCS.Cl`, which inhibition in vivo at 8 mg/kg [1] is on record?
Answer: 11%

Question: What about the Activity [2] of the same compound?
Answer: Toxic

Question: What about the Activity [3] of the same compound?
Answer: Toxic

Question: What about the Activity [4] of the same compound?
Answer: Toxic

Question: Which inhibition in vivo at 8 mg/kg [1] does the source give for `Cl.N=C(CS)NC/C=C/c1ccccc1` here?
Answer: 53%

Question: What about the Activity [2] of the same compound?
Answer: Toxic

Question: And the Activity [3]?
Answer: Toxic

Question: And the Activity [4]?
Answer: Toxic

Question: `Cl.N=C(CO)NCc1ccccc1` was tested. Which inhibition in vivo at 16 mg/kg [5] did it give?
Answer: 0%

Question: What about the Activity [2] of the same compound?
Answer: Toxic

Question: What about the Activity [3] of the same compound?
Answer: Toxic

Question: And the Activity [4]?
Answer: Toxic

Question: `Cl.N=C(CS)Nc1ccccc1` was tested. Which inhibition in vivo at 16 mg/kg [5] did it give?
Answer: 0%

Question: And the Activity [2]?
Answer: Toxic

Question: What about the Activity [3] of the same compound?
Answer: Toxic

Question: What about the Activity [4] of the same compound?
Answer: Toxic

Question: With `O=C(CS)NC1CCCCC1` as the compound, how does the inhibition in vivo at 8 mg/kg [1] read?
Answer: 0%

Question: What about the Activity [2] of the same compound?
Answer: Toxic

Question: And the Activity [3]?
Answer: Toxic

Question: What about the Activity [4] of the same compound?
Answer: Toxic

Question: How did the inhibition in vivo at 8 mg/kg [1] turn out when `Cl.N=C(CS)NCC(c1ccccc1)c1ccccc1` was run?
Answer: 0%

Question: And the inhibition in vivo at 16 mg/kg [5]?
Answer: 60%

Question: What about the Activity [2] of the same compound?
Answer: Toxic

Question: And the Activity [3]?
Answer: Toxic

Question: And the Activity [4]?
Answer: Toxic

Question: Which results are given for `CC(C)(C)CNC(=N)CCSSCCC(=N)NCC(C)(C)C.Cl`?
Answer: inhibition in vivo at 8 mg/kg [1]: 21%; inhibition in vivo at 16 mg/kg [5]: 75%; Activity [2]: Toxic; Activity [3]: Toxic; Activity [4]: Toxic

Question: Which results are given for `Cl.N=C(CCSSCCC(=N)NCc1ccccc1)NCc1ccccc1`?
Answer: inhibition in vivo at 16 mg/kg [5]: 42%; Activity [2]: Toxic; Activity [3]: Toxic; Activity [4]: Toxic

Question: `Cl.N=C(CS)NC12CC3CC(CC(C3)C1)C2` was tested. Which inhibition in vivo at 8 mg/kg [1] did it give?
Answer: 61%

Question: What about the inhibition in vivo at 16 mg/kg [5] of the same compound?
Answer: 86%

Question: And the Activity [2]?
Answer: Toxic

Question: And the Activity [3]?
Answer: Toxic

Question: And the Activity [4]?
Answer: Toxic

Question: What does the source list for `Cl.N=C(CS)NCc1ccncc1`?
Answer: inhibition in vivo at 8 mg/kg [1]: 85%; Activity [2]: Toxic; Activity [3]: Toxic; Activity [4]: Toxic

Question: What does the source list for `Cl.N=C(CS)NC(c1ccccc1)c1ccccc1`?
Answer: inhibition in vivo at 16 mg/kg [5]: 82%; Activity [2]: Toxic; Activity [3]: Toxic; Activity [4]: Toxic

Question: Which results are given for `CC(=N)NC1CCCCC1`?
Answer: inhibition in vivo at 16 mg/kg [5]: 0%; Activity [2]: Toxic; Activity [3]: Toxic; Activity [4]: Toxic

Question: What does the source list for `Cl.N=C(CSSCC(=N)NCC12CC3CC(CC(C3)C1)C2)NCC12CC3CC(CC(C3)C1)C2`?
Answer: inhibition in vivo at 8 mg/kg [1]: 62%; inhibition in vivo at 16 mg/kg [5]: 80%; Activity [2]: Toxic; Activity [3]: Toxic; Activity [4]: Toxic

Question: `Cl.N=C(CS)Nc1cccc2ccccc12` was tested. Which inhibition in vivo at 16 mg/kg [5] did it give?
Answer: 64%

Question: What about the Activity [2] of the same compound?
Answer: Toxic

Question: And the Activity [3]?
Answer: Toxic

Question: And the Activity [4]?
Answer: Toxic

Question: Which results are given for `CC(C)NC(=N)CS.Cl`?
Answer: inhibition in vivo at 8 mg/kg [1]: 58%; Activity [2]: Toxic; Activity [3]: Toxic; Activity [4]: Toxic

Question: Which results are given for `CN(Cc1ccccc1)C(=N)CS.Cl`?
Answer: inhibition in vivo at 16 mg/kg [5]: 0%; Activity [2]: Toxic; Activity [3]: Toxic; Activity [4]: Toxic

Question: How did the inhibition in vivo at 8 mg/kg [1] turn out when `Cl.N=C(CS)NCC12CCCC(CCC1)C2` was run?
Answer: 67%

Question: And the inhibition in vivo at 16 mg/kg [5]?
Answer: 23%

Question: What about the Activity [2] of the same compound?
Answer: Toxic

Question: And the Activity [3]?
Answer: Toxic

Question: What about the Activity [4] of the same compound?
Answer: Toxic

Question: What does the source list for `CSCC(=N)NC[C@@H]1C[C@H]2CC[C@H]1C2` (relative stereo)?
Answer: inhibition in vivo at 8 mg/kg [1]: 35%; Activity [2]: Toxic; Activity [3]: Toxic; Activity [4]: Toxic
